# From PMC7114209 (Antiviral Research, 2008)
# Experiments:
# EBV DNA in Raji cells = details: latently infected Raji cells, not superinfected; ref Lin, 2003; cited from earlier work
# [1] = Cell growth and viability assay; format: cell-based; details: human, Raji cells, CC50, cytotoxic concentration that decreased cell viability to 50% of untreated cells, MTT, mean ± S.D. of three experiments
# Summary of the method: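 Raji cells (latently EBV-infected, non-producer) kept at 4–6 × 10^5 cells/ml in RPMI 1640 with 10% FCS, penicillin and streptomycin. Cells were seeded in 96-well plates and exposed to a range of test compound concentrations for 3 days. MTT was then added for 6 h at 37 °C and solubilised in 0.04 M HCl–isopropanol. Absorbance was read at 595 nm against 655 nm. CC50 is relative to the no-drug control.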
# EBV DNA in P3HR-1 cells = details: ref Lin, 2003; cited from earlier work
compound,measurement,setting,value
"CC1(C)[C@@H](O[C@H]2O[C@H](C(=O)O)[C@@H](O)[C@H](O)[C@H]2O[C@@H]2O[C@H](C(=O)O)[C@@H](O)[C@H](O)[C@H]2O)CC[C@]2(C)[C@H]3C(=O)C=C4[C@@H]5C[C@@](C)(C(=O)O)CC[C@]5(C)CC[C@@]4(C)[C@]3(C)CC[C@@H]12 [GL (18β-GL), Glycyrrhizic acid]",effect on EBV DNA,EBV DNA in Raji cells,no effects
same,CC50 at 3 days,[1],4.5 ± 0.16 mM
same,effect on EBV DNA,EBV DNA in P3HR-1 cells,no effects
